Here are results for 20 molecules from PubChem BioAssay AID1916 (Vanderbilt High Throughput Screening Facility, 2009).

Active and inactive are the calls of the source. The rule behind the calls is not given here.

ATP-sensitive inward rectifier potassium channel 1 (Homo sapiens), sequence (P48048 whole entry, looked up): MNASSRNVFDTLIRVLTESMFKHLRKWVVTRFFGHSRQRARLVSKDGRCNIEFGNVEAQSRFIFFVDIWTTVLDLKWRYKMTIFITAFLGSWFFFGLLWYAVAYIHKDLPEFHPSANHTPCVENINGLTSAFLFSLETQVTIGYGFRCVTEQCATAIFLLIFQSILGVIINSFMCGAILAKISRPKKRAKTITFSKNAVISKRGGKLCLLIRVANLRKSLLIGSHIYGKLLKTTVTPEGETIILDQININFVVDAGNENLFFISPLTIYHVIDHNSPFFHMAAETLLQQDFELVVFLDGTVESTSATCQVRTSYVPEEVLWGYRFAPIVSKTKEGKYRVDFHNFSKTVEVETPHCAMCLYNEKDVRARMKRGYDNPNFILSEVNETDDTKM

In one experiment the target is ATP-sensitive inward rectifier potassium channel 1 (Homo sapiens) (UniProt P48048). The experiment can be described thus: Kir1.1 thallium flux block, concentration series – Tet-inducible ROMK cells, FluoZin2, SAR follow-up (AID 1916). The note with it: thallium flux FluoZin2 fluorescence. Put shortly:
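Read-out basis: F/F0 slope over 7–12 s, normalized to TPNQ activity | Assay system: Tet-induced ROMK-expressing cells | Times: 20 min compound preincubation at room temperature | Probe or stimulus: Thallium stimulus buffer | Doses: 11-point compound series in threefold dilution steps | Medium: Serum-free medium during overnight Tet induction | Detection: FluoZin2 thallium flux fluorescence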
Broadly, the IC50 is the concentration at which inhibition is half-maximal. On to `COc1cccc(CN2CCOCCOCCN(Cc3cccc(OC)c3)CCOCC2)c1`, for which the IC50 was 25.2 µM.
As to `O=[N+]([O-])c1ccccc1CN1CCOCCOCCN(Cc2ccccc2[N+](=O)[O-])CCOCC1`, the concentration for half-maximal inhibition (IC50) was 6.62 µM.
The same measure, in the same setting: for `O=[N+]([O-])c1ccc(CN2CCOCCOCCN(Cc3ccc([N+](=O)[O-])cc3)CCOCC2)cc1` the value was 14.2 µM; for `N#Cc1cccc(CN2CCOCCOCCN(Cc3cccc(C#N)c3)CCOCC2)c1`, 0.324 µM.
`N#Cc1ccccc1CN1CCOCCOCCN(Cc2ccccc2C#N)CCOCC1`: the IC50 is 8.53 µM.
The same measure, in the same setting: under `COc1ccccc1CN1CCOCCOCCN(Cc2ccccc2OC)CCOCC1` stands “inactive”; under `Clc1ccc(CN2CCOCCOCCN(Cc3ccc(Cl)cc3)CCOCC2)cc1`, “inactive”; under `CC(C)c1ccc(CN2CCOCCOCCN(Cc3ccc(C(C)C)cc3)CCOCC2)cc1`, “inactive”.
Take `COc1ccc(CN2CCOCCOCCN(Cc3ccc(OC)cc3)CCOCC2)cc1`: the IC50 result was “inactive”.
With `FC(F)(F)c1cccc(CN2CCOCCOCCN(Cc3cccc(C(F)(F)F)c3)CCOCC2)c1`, the IC50 is 30.6 µM.
Still for that read-out and setting: under `CN(C)c1ccc(CN2CCOCCOCCN(Cc3ccc(N(C)C)cc3)CCOCC2)cc1` stands “inactive”; under `FC(F)(F)c1cc(CN2CCOCCOCCN(Cc3cc(C(F)(F)F)cc(C(F)(F)F)c3)CCOCC2)cc(C(F)(F)F)c1`, 24.3 µM.
In the case of `Cc1ccccc1CN1CCOCCOCCN(Cc2ccccc2C)CCOCC1`, the IC50 was 13.3 µM.
In the case of `Cc1ccsc1CN1CCOCCOCCN(Cc2sccc2C)CCOCC1`, the IC50 is 19.7 µM.
The same measure, in the same setting: under `COC(=O)c1ccc(CN2CCOCCOCCN(Cc3ccc(C(=O)OC)cc3)CCOCC2)cc1` stands 32.6 µM; under `COc1cc(CN2CCOCCOCCN(Cc3cc(OC)cc(OC)c3)CCOCC2)cc(OC)c1`, 37.6 µM.
Same read-out and setting: for `Oc1ccccc1CN1CCOCCOCCN(Cc2ccccc2O)CCOCC1` the value was “inactive”.

The same experiment, now with this note: thallium flux FluoZin2 fluorescence, at 1 mM (top of the series).
For `CSc1ccc(CN2CCOCCOCCN(Cc3ccc(SC)cc3)CCOCC2)cc1`, the “% TPNQ activity” value was “inactive”.
The same measure, in the same setting: under `N#Cc1cc(CN2CCOCCOCCN(Cc3ccc(F)c(C#N)c3)CCOCC2)ccc1F` stands 14.7%; under `COc1ccc(CN2CCOCCOCCN(Cc3ccc(OC)nc3)CCOCC2)cn1`, 43.4%.
